The record followed here is ChEMBL document CHEMBL1142099, “Paecilodepsipeptide A, an antimalarial and antitumor Cyclohexadepsipeptide from the insect pathogenic fungus Paecilomyces cinnamomeus BCC 9616” (J Nat Prod, 2007).

The test system of one data set is Vero. The data set can be described thus: Cytotoxicity against African green monkey Vero cells upto 67 uM. The class given is cell-based. The settings on record: chlorocebus sabaeus. The method in brief: (§1)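 Colorimetric cytotoxicity assay on KB (oral human epidermoid carcinoma), BC (human breast cancer) and Vero (African green monkey kidney fibroblast) cells; IC50 determined, Vero tested up to 67 µM (50 µg/mL). Ellipticine used as reference standard.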

Data set [1] in a line: Cytotoxicity against human BC cells. The class given is cell-based. As to conditions: for Activity: human, bc. The method in brief: as §1
For the next data set, the system named is KB. The data set can be described thus: Cytotoxicity against human KB cells. The data set is classed as cell-based. The settings on record: for Activity: human, kb. The method in brief:
as §1

The subject of the next data set is Plasmodium falciparum. Put plainly: Antimalarial activity against Plasmodium falciparum K1. The class given is functional, organism-based. The method in brief: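 P. falciparum K1 (multidrug-resistant strain) tested by microculture radioisotope technique; IC50 determined. Dihydroartemisinin used as reference standard.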

The source made the active and inactive calls. The rule behind the calls is not given here.

For the compound `CC(C)=CCOc1ccc(C[C@H]2NC(=O)[C@@H](C)NC(=O)[C@@H](Cc3ccc(O)cc3)NC(=O)CNC(=O)[C@H](C)NC(=O)[C@H](Cc3ccccc3)OC2=O)cc1` [PAECILODEPSIPEPTIDE A], in the data set with Vero, the Activity entry is on record as “Not Active”. For the same compound, the IC50 – broadly, the concentration that inhibits the measured activity by half – in data set [1] (Homo sapiens, BC) is 6.6 µM; with KB (Homo sapiens, KB), 5.9 µM; with Plasmodium falciparum, 4.9 µM.

Regarding `CC(C)=CCOc1ccc(C[C@@H](NC(=O)[C@@H](C)NC(=O)[C@@H](Cc2ccc(O)cc2)NC(=O)CNC(=O)[C@H](C)NC(=O)[C@@H](O)Cc2ccccc2)C(=O)O)cc1` [PAECILODEPSIPEPTIDE B], the Activity result (with Vero; in data set [1]; with KB) was “Not Active” throughout. The result with Plasmodium falciparum was inactive.

Regarding `COC(=O)[C@@H](Cc1ccc(OCC=C(C)C)cc1)NC(=O)[C@@H](C)NC(=O)[C@@H](Cc1ccc(O)cc1)NC(=O)CNC(=O)[C@H](C)NC(=O)[C@@H](O)Cc1ccccc1` [PAECILODEPSIPEPTIDE C], the Activity entry (in the data set on Vero; in data set [1]; with KB) was “Not Active” in each case. In the data set on Plasmodium falciparum, the result was inactive.
